Data: article PMC3786212 (Structure (London, England : 1993), 2012)
Each block holds one molecule with its values, some of them ahead of it.

What was measured:
[1] = target: UBE2F^NAc, N-terminally acetylated UBE2F (human) (UniProt Q969M7); assay: ITC
[2] = target: DCNL1^P (DCNL1 PONY domain) (Homo sapiens, UniProt Q96GG9); assay: ITC binding to DCNL1 PONY domain; conditions: full-length UBE2F protein, pH 7.0, 16 °C
Outline: (§1)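 Buffer-matched by NAP-5 desalting into 25 mM HEPES, 125 mM NaCl, 1 mM BME, pH 7.0. N-terminally acetylated UBE2F in cell at 100 µM final, 16 °C. PONY domain (1 mM) injected as 2.5 µl, 5 s injections at 3 min intervals. Heats and Kd from fits of integrated data. At least two independent runs; values from one run.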

[3] = target: DCNL2^P (DCNL2 PONY domain) (Homo sapiens, UniProt Q6PH85); assay: ITC binding to DCNL2 PONY domain; conditions: full-length UBE2F protein, pH 7.0, 16 °C
Outline: as §1

[4] = target: T1, DCNL4^P (DCNL4 PONY domain) (Homo sapiens, UniProt Q92564); assay: ITC binding to DCNL4 PONY domain; conditions: full-length UBE2F protein, pH 7.0, 16 °C
T1 sequence (Q92564 101-287 limits assumed): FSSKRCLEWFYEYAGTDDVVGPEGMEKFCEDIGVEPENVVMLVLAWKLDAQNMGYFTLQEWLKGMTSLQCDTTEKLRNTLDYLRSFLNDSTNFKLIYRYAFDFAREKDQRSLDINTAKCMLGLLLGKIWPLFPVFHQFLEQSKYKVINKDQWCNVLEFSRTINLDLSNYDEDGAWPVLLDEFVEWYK
Outline: as §1

[5] = target: T2, DCNL5^P (DCNL5 PONY domain) (Homo sapiens, UniProt Q9BTE7); assay: ITC binding to DCNL5 PONY domain; conditions: full-length UBE2F protein, pH 7.0, 16 °C
T2 sequence (Q9BTE7 46-232 limits assumed): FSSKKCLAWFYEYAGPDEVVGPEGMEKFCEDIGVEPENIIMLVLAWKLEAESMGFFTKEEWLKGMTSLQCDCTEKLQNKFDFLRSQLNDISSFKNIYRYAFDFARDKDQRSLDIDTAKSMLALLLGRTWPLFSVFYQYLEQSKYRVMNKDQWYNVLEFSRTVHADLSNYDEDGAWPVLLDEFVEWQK
Outline: as §1

Sequence of DCNL2^P (DCNL2 PONY domain) (Q6PH85 60-248 limits assumed): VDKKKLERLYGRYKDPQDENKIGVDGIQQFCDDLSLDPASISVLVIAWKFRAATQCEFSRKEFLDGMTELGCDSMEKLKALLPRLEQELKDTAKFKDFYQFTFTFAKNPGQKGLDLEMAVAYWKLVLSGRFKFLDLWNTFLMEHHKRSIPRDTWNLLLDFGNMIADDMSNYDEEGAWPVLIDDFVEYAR
Sequence of DCNL1^P (DCNL1 PONY domain) (Q96GG9 60-248 limits assumed): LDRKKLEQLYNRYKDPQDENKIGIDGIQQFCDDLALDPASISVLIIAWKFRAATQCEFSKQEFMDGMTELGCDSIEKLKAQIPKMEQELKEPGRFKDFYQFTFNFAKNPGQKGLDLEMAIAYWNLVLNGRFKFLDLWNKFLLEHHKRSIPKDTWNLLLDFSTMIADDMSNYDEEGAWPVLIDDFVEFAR

Kd [1]: 1000 nM
Molecule: DCNL3 PONY domain (DCNL3^P) (from UniProt Q8IWE4 86-304) (domain or fragment)

fold decrease in binding against DCNL3^P [1]: 5 fold
Molecule: DCNL1 PONY domain (DCNL1^P) (from UniProt Q96GG9 62-259) (domain or fragment)

fold decrease in binding against DCNL3^P [1]: 5 fold
Molecule: DCNL2 PONY domain (DCNL2^P) (from UniProt Q6PH85 62-259) (domain or fragment)

fold decrease in binding relative to DCNL3^P [2]: 5 fold
fold decrease in binding relative to DCNL3^P [3]: 5 fold
Kd [4]: too high for us to measure
Kd [5]: too high for us to measure
B1: UBE2F^NAc: N-terminally acetylated human UBE2F, NEDD8 E2, expressed in insect cells (protein)
chain: MLTLASKLKRDDGLKGSRTAATASDSTRRVSVRDKLLVKEVAELEANLPCTCKVHFPDPNKLHCFQLTVTPDEGYYQGGKFQFETEVPDAYNMVPPKVKCLTKIWHPNITETGEICLSLLREHSIDGTGWAPTRTLKDVVWGLNSLFTDLLNFDDPLNIEAAEHHLRDKEDFRNKVDDYIKRYAR
modifications: N-terminal methionine retained and N-terminally acetylated; left off: His tag, C-terminal, state not stated

binding (ITC) [2]: could not measure binding
binding (ITC) [3]: could not measure binding
Kd [4]: could not measure binding
Kd [5]: could not measure binding
B2: unacetylated UBE2F: UBE2F prepared in E. coli as SUMO fusion, unacetylated N-terminal Met (protein)
chain: B1 chain
modifications: left off: SUMO, N-terminal, cleaved
